Key:
shPin1–PLC cells = test: Cell viability assay; format: cell-based, human; settings: 20 μM; 24 h, 48 h, 72 h
In short: (§1)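 Stable lines made by lentiviral pLKO.1 shRNA (PIN1 or scrambled) produced in 293T with pVSVG, pREV and pMDL helpers. PLC cells were infected, selected with 1 μg/mL puromycin and checked by Western blot. Viability read by MTT: 3 h incubation, DMSO solubilisation, 490 nm, expressed as OD sample/OD control × 100.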

PLC cells = test: Cell viability assay; format: cell-based, human; settings: 0 to 40 μM ATRA; 24 h, 48 h, 72 h
In short: (§2)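 Seeded in 96-well plates at 3000 (HuH7) or 6000 (PLC) cells/well in DMEM or MEM with 10% FBS and cultured overnight. Treated with blank PLLA particles, free drug or drug-loaded PLLA particles; untreated control. MTT (5 mg/mL stock) added for 3 h, formazan dissolved in DMSO, absorbance read at 490 nm. Viability = OD sample/OD control × 100; IC50 calculated from inhibition rates.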

Pin1 [1] = target: T1, Pin1 (Homo sapiens, UniProt Q13526); test: Western blotting of Pin1 and its substrates in HCC cells; format: cell-based; settings: 72 h; for Pin1 expression: 20 μM ATRA
In short: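 PIN1-shRNA or scrambled-shRNA HuH7 and PLC lines were made by lentiviral transduction with 1 μg/mL puromycin selection. Lysates prepared in RIPA and quantified by BCA, run on SDS-PAGE and transferred to PVDF. Blocked in 5% milk, probed with anti-Pin1 (1:3000) then HRP secondary, detected by chemiluminescence; β-actin as loading control.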

Pin1 [2] = target: T1, Pin1; test: Pin1 and substrate expression in xenograft tumors; format: in vivo, BALB/c nu/nu mice; settings: immunofluorescence staining, 3 weeks treatment
In short: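 Male nude mice carried subcutaneous hind-limb HuH7 xenografts (4 × 10⁶ cells) and were treated for three weeks. Frozen tumour sections (10 μm) fixed in acetone 10 min, permeabilised and blocked with 1% Triton X-100 plus 10% donkey serum for 40 min. Primary antibodies (PIN1, Ki67) applied 24 h at 4°C, secondary 1 h at room temperature, DAPI nuclear stain.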

HuH7 cells [3] = test: Cell viability assay; format: cell-based, human; settings: 0 to 40 μM ATRA; 24 h, 48 h, 72 h
In short: as §2

shPin1–HuH7 cells = test: Cell viability assay; format: cell-based, human; settings: 20 μM
shV–PLC cells = test: Cell viability assay; format: cell-based, human; settings: 20 μM; 24 h, 48 h, 72 h
In short: as §1

[4] = test system: normal human liver L-02 cells; test: Cell viability assay; format: cell-based; settings: even at 20 μM
shV–HuH7 cells = test: Cell viability assay; format: cell-based, human; settings: 20 μM, 72 h
HuH7 cells [5] = test: Focus formation assay; format: cell-based, human; settings: 72 h treatment, then 10~14 days; vs control cells
In short: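 HuH7 seeded at 500 or 2000 cells/well in 12- or 6-well plates, cultured overnight, then treated 72 h with blank PLLA particles, free drug or drug-loaded PLLA particles. Medium then replaced and cells grown 10~14 days. Fixed and stained with 0.5% methylene blue in methanol; colonies above 50 cells counted. Focus area given as % of untreated control; triplicates.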

[6] = Weight of mice in xenograft experiment; format: in vivo, BALB/c nu/nu mice; settings: 3 weeks treatment
In short: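 Male BALB/c nu/nu mice bore subcutaneous hind-limb HuH7 xenografts (4 × 10⁶ cells) and were randomised at about 50 mm³. Groups received saline, free drug (ethanol diluted in corn oil), blank PLLA particles, slow-release pellet, or drug-loaded particles in saline. Dosing was i.p. at 15 mg/kg drug, twice weekly for three weeks. Body weight recorded weekly.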

[7] = under physiological conditions ref 41; cited from earlier work
HuH7 cells [8] = test: Cell cycle and apoptosis analysis; format: cell-based, human; settings: 10 μM and 20 μM ATRA, 72 h
In short: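 HuH7 seeded at 0.9 × 10⁴ cells/cm², cultured overnight, then given blank PLLA particles (0.25 mg/mL), free drug (10 and 20 μM) or drug-loaded PLLA particles (10 and 20 μM drug) for 72 h; untreated cells as control. Trypsinised cells fixed in 70% ethanol (4°C, 2 h), stained with propidium iodide (30 min, 37°C, dark) using a kit, then analysed by flow cytometry.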

T1 sequence (Q13526 whole entry): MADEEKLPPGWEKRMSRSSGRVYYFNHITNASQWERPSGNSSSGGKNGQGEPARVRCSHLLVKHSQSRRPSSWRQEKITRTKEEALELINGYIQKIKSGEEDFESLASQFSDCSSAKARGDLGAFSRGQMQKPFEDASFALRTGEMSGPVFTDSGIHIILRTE

SMILES: CC1=C(/C=C/C(C)=C/C=C/C(C)=C/C(=O)O)C(C)(C)CCC1 [ATRA, all-trans retinoic acid]
- Decrease of cell viability (shPin1–PLC cells): did not decrease cell viability
- Inhibition on PLC cell viability (PLC cells): dose-dependent inhibition
- Expression of Pin1 and its substrates (β-catenin, c-JUN, NF-κB, Cyclin D1, CDK2, CDK6) (Pin1 [1]; HuH7 and PLC cells, 5-20 μM ATRA): obvious dose-dependent down-regulations
- Pin1 expression (Pin1 [1]; shPin1–HuH7 and shPin1–PLC cells): did not affect
- Pin1 expression (Pin1 [1]; shV–HuH7 and shV–PLC cells): significantly down-regulated
- Expression of Pin1 and Ki67 in tumors vs saline group (Pin1 [2]): did not induce obvious changes
- Inhibition on HuH7 cell viability (HuH7 cells [3]): Dose-dependent inhibition
- Decrease of cell viability (shPin1–HuH7 cells; 24 h and 48 h): did not decrease cell viability
- Reduction of cell viability (shPin1–HuH7 cells; 72 h): about 15%
- Inhibition on cell viability (shV–PLC cells): significant time-dependent inhibition
- Inhibition on viability of L-02 cells [4]: no significant inhibition
- Decrease of cell viability (shV–HuH7 cells): approximately 36%
- Inhibition on cell viability (shV–HuH7 cells; 24 h, 48 h): very significant (p < 0.001) time-dependent inhibition
- Number and area of foci (HuH7 cells [5]): significant dose-dependent reductions
- Weights of mice vs saline group [6]: did not induce significant changes
- Aqueous solubility [7]: 0.21 µM
- Apoptosis (HuH7 cells [8]): did not induce significant apoptosis
- Proportion of cells in G0/G1 phase (HuH7 cells [8]): significantly increased
- Proportion of cells in G2/M phase (HuH7 cells [8]): decreased
